In ChEMBL document CHEMBL1137361, “WB4101-related compounds: new, subtype-selective alpha1-adrenoreceptor antagonists (or inverse agonists?)” (J Med Chem, 2006):

Experiments:
[1] = molecular target: T1, Alpha-1A adrenergic receptor (Homo sapiens, UniProt P35348); experiment: Displacement of [3H]prazosin from cloned human adrenergic alpha 1A receptor expressed in CHO cells; type: cell-based
T1 sequence (P35348 whole entry): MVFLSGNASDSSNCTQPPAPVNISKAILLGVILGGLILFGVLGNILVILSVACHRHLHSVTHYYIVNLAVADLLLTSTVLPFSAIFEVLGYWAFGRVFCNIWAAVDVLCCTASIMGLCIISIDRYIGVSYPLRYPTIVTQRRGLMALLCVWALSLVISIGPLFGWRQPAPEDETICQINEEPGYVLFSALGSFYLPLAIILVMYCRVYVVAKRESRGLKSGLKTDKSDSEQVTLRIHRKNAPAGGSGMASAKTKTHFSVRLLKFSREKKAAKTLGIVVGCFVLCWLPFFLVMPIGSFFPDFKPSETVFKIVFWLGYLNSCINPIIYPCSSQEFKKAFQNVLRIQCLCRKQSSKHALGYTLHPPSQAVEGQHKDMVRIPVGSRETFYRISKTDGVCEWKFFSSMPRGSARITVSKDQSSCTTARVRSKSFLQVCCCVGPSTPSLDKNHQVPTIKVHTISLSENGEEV
Method in brief: (§1)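 Radioligand binding with [3H]prazosin as the label. Membranes came from CHO cells expressing the cloned human receptor. Affinity is expressed as pKi.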

[2] = molecular target: T2, Alpha-1D adrenergic receptor (Homo sapiens, UniProt P25100); experiment: Displacement of [3H]prazosin from cloned human adrenergic alpha 1D receptor expressed in CHO cells; type: cell-based; method in brief: as §1
T2 sequence (P25100 whole entry): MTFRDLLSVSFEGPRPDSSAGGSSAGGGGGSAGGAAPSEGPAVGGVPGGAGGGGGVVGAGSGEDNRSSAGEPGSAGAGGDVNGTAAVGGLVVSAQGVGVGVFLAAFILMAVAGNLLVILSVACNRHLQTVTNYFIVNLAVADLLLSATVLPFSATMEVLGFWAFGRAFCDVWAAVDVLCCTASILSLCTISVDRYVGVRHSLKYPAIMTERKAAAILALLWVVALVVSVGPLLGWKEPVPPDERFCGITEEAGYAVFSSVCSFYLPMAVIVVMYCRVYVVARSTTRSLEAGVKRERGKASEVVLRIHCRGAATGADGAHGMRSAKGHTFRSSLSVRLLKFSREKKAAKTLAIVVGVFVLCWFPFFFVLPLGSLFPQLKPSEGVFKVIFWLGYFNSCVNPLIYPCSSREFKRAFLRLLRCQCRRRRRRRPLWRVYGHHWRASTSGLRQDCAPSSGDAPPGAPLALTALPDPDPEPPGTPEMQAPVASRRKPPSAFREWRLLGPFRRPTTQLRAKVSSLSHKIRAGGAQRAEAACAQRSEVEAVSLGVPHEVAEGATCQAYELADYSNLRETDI

[3] = molecular target: T3, Alpha-1D adrenergic receptor (Rattus norvegicus, UniProt P23944); experiment: Activity at adrenergic alpha 1D receptor assessed as antagonism on noradrenaline-induced contraction of Sprague-Dawley rat thoracic aorta; type: functional, tissue-based; conditions: read-out: pA2 (converted)
T3 sequence (P23944 whole entry): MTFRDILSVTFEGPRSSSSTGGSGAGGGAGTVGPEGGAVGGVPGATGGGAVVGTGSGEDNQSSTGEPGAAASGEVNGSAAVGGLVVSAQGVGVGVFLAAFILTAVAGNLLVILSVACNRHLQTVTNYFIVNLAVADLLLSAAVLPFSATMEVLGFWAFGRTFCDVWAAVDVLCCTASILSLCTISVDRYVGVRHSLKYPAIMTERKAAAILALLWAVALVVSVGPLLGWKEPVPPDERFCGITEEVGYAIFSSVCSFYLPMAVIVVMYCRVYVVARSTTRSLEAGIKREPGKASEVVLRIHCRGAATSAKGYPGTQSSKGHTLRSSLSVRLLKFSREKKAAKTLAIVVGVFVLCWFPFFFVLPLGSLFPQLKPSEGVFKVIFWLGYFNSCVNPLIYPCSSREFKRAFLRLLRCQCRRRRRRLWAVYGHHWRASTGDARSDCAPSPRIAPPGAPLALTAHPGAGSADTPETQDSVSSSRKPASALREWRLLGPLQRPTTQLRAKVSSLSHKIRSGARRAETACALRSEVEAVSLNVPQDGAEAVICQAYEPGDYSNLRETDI
Method in brief: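 Rat thoracic aorta contracted with (-)-noradrenaline. Blocking activity was measured as antagonism of the contraction.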

[4] = molecular target: T4, Alpha-1A adrenergic receptor (Rattus norvegicus, UniProt P43140); experiment: Activity at adrenergic alpha 1A receptor assessed as antagonism of noradrenaline-induced contraction of Sprague-Dawley rat vas deferens; type: functional, tissue-based; conditions: read-out: pA2 (converted)
T4 sequence (P43140 whole entry): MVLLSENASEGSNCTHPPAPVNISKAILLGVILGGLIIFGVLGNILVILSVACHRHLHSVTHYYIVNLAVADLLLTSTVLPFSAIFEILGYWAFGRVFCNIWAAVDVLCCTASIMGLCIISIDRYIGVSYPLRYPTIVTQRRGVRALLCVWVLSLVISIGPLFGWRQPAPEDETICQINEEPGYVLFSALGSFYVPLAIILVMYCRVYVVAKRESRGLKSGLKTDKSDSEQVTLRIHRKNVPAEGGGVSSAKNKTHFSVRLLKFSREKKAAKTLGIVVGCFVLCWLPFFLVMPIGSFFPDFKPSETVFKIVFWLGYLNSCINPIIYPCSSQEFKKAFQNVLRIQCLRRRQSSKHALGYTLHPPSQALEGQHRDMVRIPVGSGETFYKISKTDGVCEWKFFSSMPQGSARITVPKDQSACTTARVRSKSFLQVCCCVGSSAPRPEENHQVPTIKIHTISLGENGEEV
Method in brief: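 Rat vas deferens, prostatic portion. Contraction was induced with (-)-noradrenaline, and blocking activity was measured as antagonism of that contraction.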

[5] = molecular target: Alpha adrenergic receptor 1A and 1D (Rattus norvegicus) (UniProt P23944+P43140); experiment: Selectivity for Sprague-Dawley rat adrenergic alpha 1D receptor over adrenergic alpha 1A receptor; type: functional
[6] = molecular target: T5, Alpha-1B adrenergic receptor (Homo sapiens, UniProt P35368); experiment: Displacement of [3H]prazosin from cloned human adrenergic alpha 1B receptor expressed in CHO cells; type: cell-based; method in brief: as §1
T5 sequence (P35368 whole entry): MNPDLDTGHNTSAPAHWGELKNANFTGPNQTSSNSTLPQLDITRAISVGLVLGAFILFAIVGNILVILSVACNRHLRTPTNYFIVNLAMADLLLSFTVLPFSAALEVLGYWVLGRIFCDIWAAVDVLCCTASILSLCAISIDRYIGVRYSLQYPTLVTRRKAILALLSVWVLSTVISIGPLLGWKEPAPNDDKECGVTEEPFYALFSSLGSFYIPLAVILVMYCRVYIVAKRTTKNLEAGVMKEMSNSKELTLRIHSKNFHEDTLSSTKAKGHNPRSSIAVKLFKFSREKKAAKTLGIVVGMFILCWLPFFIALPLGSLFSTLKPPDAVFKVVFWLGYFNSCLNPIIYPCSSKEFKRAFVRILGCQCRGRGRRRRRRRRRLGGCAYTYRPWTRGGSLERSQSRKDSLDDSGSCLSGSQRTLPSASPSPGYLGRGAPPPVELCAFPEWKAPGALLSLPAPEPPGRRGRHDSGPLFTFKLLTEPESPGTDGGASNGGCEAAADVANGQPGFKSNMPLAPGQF

[7] = molecular target: Adrenergic receptors; alpha-1 A & B (Homo sapiens) (UniProt P35348+P35368); experiment: Selectivity for human adrenergic alpha 1B receptor over human adrenergic alpha 1A receptor; type: protein assay

Row | SMILES | Ki [1] [nM] | Ki [2] [nM] | Kb [3] [nM] | Kb [4] [nM] | Selectivity ratio [5] | Ki [6] [nM] | Selectivity ratio [7]
1 | COc1ccc2ccccc2c1OCCNC[C@H]1COc2cc3c(cc2O1)CCCC3 | 66.1 | 148 | 2570 | 10.5 | 245 | 372 | 5.6
2 | COc1ccc2ccccc2c1OCCNC[C@@H]1COc2ccccc2O1 | 4.57 | 22.4 | 10 | 58.9 | 0.17 | 85.1 | 18.6
3 | COc1cccc(OC)c1OCCNC[C@H]1COc2cc3c(cc2O1)CCCC3 | 25.1 | 339 | 4370 | > 10000 | < 0.4 | 575 | 22.9
4 | COc1cc(-c2ccccc2)ccc1OCCNC[C@H]1COc2ccccc2O1 | 87.1 | 214 | 107 | 759 | 0.14 | 186 | 2.1
5 | COc1cccc(-c2ccccc2)c1OCCNC[C@H]1COc2ccccc2O1 | 1.2 | 3.39 | 1.02 | 6.17 | 0.2 | 17.8 | 14.8
6 | COc1ccc2c(c1OCCNC[C@H]1COc3ccccc3O1)CCCC2 | 2.82 | 14.5 | 4.07 | 91.2 | 0.04 | 19.1 | 6.8
7 | COc1ccc(-c2ccccc2)cc1OCCNC[C@H]1COc2ccccc2O1 | 5.62 | 15.1 | 61.7 | > 10000 | < 0.006 | 11 | 1.9
8 | COc1cccc(OC)c1OCCNC[C@H]1COc2cc3ccccc3cc2O1 | 33.9 | 417 | 182 | 3470 | 0.05 | 891 | 26.3
9 | COc1ccc2ccccc2c1OCCNC[C@H]1COc2ccccc2O1 | 1.58 | 6.61 | 0.0209 | 1.1 | 0.02 | 15.8 | 10
